# Results taken from ChEMBL document CHEMBL1132234, “Simplified pepstatins: synthesis and evaluation of N-terminally modified analogues” (J Med Chem, 1999).
# Target: not listed separately
# Test: (§1) The compound was tested for inhibitory effect towards the pepsin hydrolysis of Horseradish peroxidase
# Set-up: species or system plant
# How it was run: (§2)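 Pepsin (10 µg ≙ 35 units, freshly prepared) was mixed with DMSO serial dilutions of inhibitor (1.00 mg/mL solution, 1:10 then 1:2 steps), with horseradish peroxidase as protein substrate. Mixtures were serially diluted 1:2 in 0.05 N HCl, and residual peroxidase was read with o-phenylenediamine/H₂O₂ in 0.2 M phosphate pH 6.5 (15 min, room temperature, OD 492 nm). Pepstatin A served as reference. IC50 was determined.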
row,IC50,Structure (SMILES)
1,4.5 µM,CCCCCCC(O)[C@H](CC(C)C)NC(=O)[C@@H](NC(=O)[C@@H](NC(=O)C1CC1)C(C)C)C(C)C (stereo not given in full)
2,0.031 µM,CC(C)CC(=O)N[C@H](C(=O)N[C@H](C(=O)N[C@@H](CC(C)C)[C@@H](O)CC(=O)N[C@@H](C)C(=O)N[C@@H](CC(C)C)[C@@H](O)CC(=O)O)C(C)C)C(C)C [PEPSTATIN]

# Target: Pepsin A (Sus scrofa, UniProt P00791)
# Sequence (P00791 whole entry): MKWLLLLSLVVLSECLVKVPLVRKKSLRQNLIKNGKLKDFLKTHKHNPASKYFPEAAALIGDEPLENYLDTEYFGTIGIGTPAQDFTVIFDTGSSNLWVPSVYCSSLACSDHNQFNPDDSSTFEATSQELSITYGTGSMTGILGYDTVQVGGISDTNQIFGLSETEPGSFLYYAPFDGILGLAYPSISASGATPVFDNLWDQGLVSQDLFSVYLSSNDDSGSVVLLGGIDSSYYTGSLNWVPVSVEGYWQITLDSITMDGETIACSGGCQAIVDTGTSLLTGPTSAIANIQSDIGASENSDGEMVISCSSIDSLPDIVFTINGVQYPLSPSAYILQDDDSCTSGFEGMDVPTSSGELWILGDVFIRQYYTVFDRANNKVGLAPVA
# Test: as §1
# Set-up: species or system plant
# How it was run: as §2
row,Structure (SMILES),IC50
1,CCCCCCC(O)[C@H](CC(C)C)NC(=O)[C@@H](NC(=O)[C@@H](NC(=O)CCc1ccccc1)C(C)C)C(C)C (stereo not given in full),0.73 µM
2,CCCCCCC(O)[C@H](CC(C)C)NC(=O)[C@@H](NC(=O)[C@@H](NC(=O)OCc1ccccc1)C(C)C)C(C)C (stereo not given in full),0.69 µM
3,CCCCCCC(O)[C@H](CC(C)C)NC(=O)[C@@H](NC(=O)[C@@H](NC(=O)CC(C)(C)C)C(C)C)C(C)C (stereo not given in full),1.1 µM
4,CCCCCCC(O)[C@H](CC(C)C)NC(=O)[C@@H](NC(=O)[C@@H](NC(=O)OC(C)(C)C)C(C)C)C(C)C (stereo not given in full),0.21 µM

# More lines, now with the values ahead:
row,IC50,Structure (SMILES)
1,3.2 µM,CCCCCCC(O)[C@H](CC(C)C)NC(=O)[C@@H](NC(=O)[C@@H](NC(=O)CC)C(C)C)C(C)C (stereo not given in full)
2,3.6 µM,CCCCCCC(O)[C@H](CC(C)C)NC(=O)[C@@H](NC(=O)[C@@H](NC(=O)C(C)C)C(C)C)C(C)C (stereo not given in full)
3,0.92 µM,CCCCCCC(O)[C@H](CC(C)C)NC(=O)[C@@H](NC(=O)[C@@H](NC(=O)CC(C)C)C(C)C)C(C)C (stereo not given in full)
4,1.2 µM,CCCCCCC(O)[C@H](CC(C)C)NC(=O)[C@@H](NC(=O)[C@@H](NC(=O)OC(C)C)C(C)C)C(C)C (stereo not given in full)
